Published values collected from several papers.
Effect on: microbial growth

| Structure (SMILES) | organism | assay | system | conditions | MIC |
| --- | --- | --- | --- | --- | --- |
| O=c1cc(-c2ccc(O)c(O)c2)oc2cc(O)cc(O)c12 | Helicobacter pylori | broth dilution |  |  | 3.9 mg/L |
| O=C1NC(=S)S/C1=C\c1ccc(-c2ccc(N(c3ccccc3)c3ccccc3)cc2)cc1 | Bacillus cereus | broth dilution | ATCC10876 |  | 1000 mg/L |
| C[C@@H](O)[C@H]1C(=O)N2C(C(=O)O)=C(S[C@@H]3CN[C@H](C(=O)N(C)C)C3)[C@H](C)[C@H]12 | Salmonella enterica | broth dilution | TYPHIMURIUM | clinical isolate | ≤ 0.5 mg/L |
| O=C(O)CN1C(=O)/C(=C/c2ccc(-c3ccc(N(c4ccccc4)c4ccccc4)cc3)c3ccccc23)SC1=S | Bacillus cereus | broth dilution | ATCC10876 |  | 1000 mg/L |
| CC1(C)S[C@@H]2[C@H](NC(=O)[C@H](N)c3ccccc3)C(=O)N2[C@H]1C(=O)O | Salmonella enterica |  | F98, TYPHIMURIUM | 20 h, pH 7 | 2 mg/L |
| Oc1ccc(-c2nc(-c3ccc(Oc4ccc(C(F)(F)F)cc4)cc3)no2)cc1 | Bacillus cereus | broth dilution | ATCC13061 |  | 2 mg/L |
| O=C(Nc1ncc([N+](=O)[O-])s1)C1CCCCC1 | Helicobacter pylori | broth dilution | 26695 | 27 h | 1.2 µM |
| CO/N=C(\C(=O)N[C@@H]1C(=O)N2C(C(=O)O)=C(CSC(=O)c3ccco3)CS[C@H]12)c1csc(N)n1 | Salmonella enterica |  |  | 20 h, pH 7.2 | 1 mg/L |
| O=C(Nc1ncc([N+](=O)[O-])s1)c1ccncc1 | Helicobacter pylori | broth dilution | 26695 | 27 h | 16 µM |
| O=C1NC(=S)S/C1=C\c1c2ccccc2c(-c2ccc(N(c3ccccc3)c3ccccc3)cc2)c2ccccc12 | Bacillus cereus | broth dilution | ATCC10876 |  | > 1000 mg/L |
| Cc1cc(NS(=O)(=O)c2ccc(N)cc2)no1 | Salmonella enterica |  | TYPHIMURIUM | 20 h, pH 5.5 | 1020 mg/L |
| O=C(O)CN1C(=O)/C(=C/c2ccc(-c3ccc(N(c4ccccc4)c4ccccc4)cc3)cc2)SC1=S | Bacillus cereus | broth dilution | ATCC10876 |  | 7.8 mg/L |
| CO/N=C(\C(=O)N[C@@H]1C(=O)N2C(C(=O)O)=C(CSc3nc(=O)c(=O)[nH]n3C)CS[C@H]12)c1csc(N)n1 | Salmonella enterica |  | F98, TYPHIMURIUM | 20 h, pH 5.5 | 0.25 mg/L |
